Reference: ChEMBL document CHEMBL1136958, “Design and optimization of renin inhibitors: Orally bioavailable alkyl amines” (Bioorg Med Chem Lett, 2009)
Active and inactive are the calls of the source. The rule behind the calls is not given here.

What was measured:
Renin [1] = biological target: T1, Renin (Homo sapiens, UniProt P00797); assay: Inhibition of human recombinant renin
T1 sequence (P00797 whole entry): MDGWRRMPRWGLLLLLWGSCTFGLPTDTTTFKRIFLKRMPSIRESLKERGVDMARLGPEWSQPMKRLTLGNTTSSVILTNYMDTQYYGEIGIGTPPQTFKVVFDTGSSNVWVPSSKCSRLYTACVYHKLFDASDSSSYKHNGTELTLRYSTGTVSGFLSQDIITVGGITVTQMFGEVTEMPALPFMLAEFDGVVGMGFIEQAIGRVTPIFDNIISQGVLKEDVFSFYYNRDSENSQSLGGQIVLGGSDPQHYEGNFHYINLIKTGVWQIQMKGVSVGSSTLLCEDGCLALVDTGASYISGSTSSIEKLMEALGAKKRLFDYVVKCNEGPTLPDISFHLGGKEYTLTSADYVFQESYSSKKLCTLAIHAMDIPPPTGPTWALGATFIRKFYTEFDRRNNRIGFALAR

Renin [2] = biological target: T1, Renin; assay: Inhibition of human recombinant renin in presence of human plasma by competitive radioimmunoassay; format: cell-free
[3] = Tmax in rat at 10 mg/kg, po and 2 mg/kg, iv; format: ADME, organism-based; conditions: in vivo
Method in brief: (§1)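 Rats dosed with the fumarate salt at 10 mg/kg by oral route and 2 mg/kg intravenously. Plasma concentrations measured over time, and PK parameters derived from them.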

[4] = Half life in rat at 10 mg/kg, po and 2 mg/kg, iv; format: ADME, organism-based; conditions: in vivo; method in brief: as §1
[5] = Cmax in rat at 10 mg/kg, po and 2 mg/kg, iv; format: ADME, organism-based; conditions: in vivo; method in brief: as §1
[6] = Clearance in rat at 2 mg/kg, iv; format: ADME, organism-based; set-up: dose 2 mg/kg, route intravenous; conditions: in vivo; method in brief: as §1
[7] = AUC (infinity) in rat at 10 mg/kg, po and 2 mg/kg, iv; format: ADME, organism-based; conditions: plasma; method in brief: as §1
[8] = Oral bioavailability in rat at 10 mg/kg; format: ADME, organism-based; conditions: in vivo; method in brief: as §1
[9] = AUC (0 to t) in rat at 10 mg/kg, po and 2 mg/kg, iv; format: ADME, organism-based; conditions: plasma; method in brief: as §1
Rattus norvegicus = assay: Antihypertensive activity in double transgenic rat model assessed as reduction in blood pressure at 60 mg/kg, po administered on day 2 and day 3 after vehicle treatment on day 1; format: functional, organism-based; set-up: dose 60 mg/kg
Method in brief: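 Telemetered double transgenic rats carrying human angiotensinogen and human renin genes (n = 4). Vehicle given on day 1 with blood pressure monitored over 24 h. Oral gavage at 60 mg/kg at t = 24 h and 48 h, with blood pressure followed continuously by telemetry.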

[10] = Volume of distribution at steady state in rat at 10 mg/kg, po and 2 mg/kg, iv; format: ADME, organism-based; conditions: in vivo, read-out: Vdss

Structure (SMILES) | IC50 (Renin [1]) [nM] | IC50 (Renin [2]) [nM] | further results
CCOCCCO[C@@H](c1cccc(Cl)c1Cl)[C@@H]1CCCN(C(=O)N[C@H](CNC)CC2CCCCC2)C1 | 125 | – | –
CNC[C@H](CC1CCCCC1)NC(=O)N1CCC[C@@H]([C@@](O)(CCCCOC)c2ccccc2Cl)C1 | 7 | 151 | –
CNC[C@H](CC1CCCCC1)NC(=O)N1CCC[C@@H]([C@@](O)(CCCCOC)c2cccc(C(F)(F)F)c2)C1 | 7 | 389 | –
COCCCC[C@@](O)(c1ccccc1)[C@@H]1CCCN(C(=O)N[C@H](CN)CC2CCCCC2)C1 | 21 | 165 | –
CNC[C@H](CC1CCCCC1)NC(=O)N1CCC[C@@H]([C@@](O)(CCCCOC)c2cccc(OC(F)(F)F)c2)C1 | 69 | – | –
CCOCCCO[C@@H](c1cccc(Cl)c1)[C@@H]1CCCN(C(=O)N[C@H](CN)CC2CCCCC2)C1 | 5.5 | 190 | –
CNC[C@H](CC1CCCCC1)NC(=O)N1CCC[C@@H]([C@@](O)(CCCCOC)c2cccc(F)c2)C1.O=C(O)/C=C/C(=O)O | – | – | Tmax [3]: 2.7 h; half-life [4]: 576 min; Cmax [5]: 83 ng/mL; clearance [6]: 59 mL/min/kg; AUC(0-inf) [7]: 510 ng·h/mL; bioavailability [8]: 21.1%; AUC(0-t) [9]: 433 ng·h/mL
CNC[C@H](CC1CCCCC1)NC(=O)N1CCC[C@@H]([C@@](O)(CCCCOC)c2ccccc2F)C1 | 4 | 61 | –
CNC[C@H](CC1CCCCC1)NC(=O)N1CCC[C@@H]([C@@](O)(CCCCOC)c2ccccc2)C1.O=C(O)/C=C/C(=O)O | – | – | Tmax [3]: 2 h; Cmax [5]: 101 ng/mL; clearance [6]: 66 mL/min/kg; AUC(0-inf) [7]: 689 ng·h/mL; bioavailability [8]: 33.6%; AUC(0-t) [9]: 547 ng·h/mL
CNC[C@H](CC1CCCCC1)NC(=O)N1CCC[C@@H]([C@@](O)(CCCCOC)c2cccc(Cl)c2)C1 [listing 1 of 2 here] | – | – | Activity (Rattus norvegicus): Active
CNC[C@H](CC1CCCCC1)NC(=O)N1CCC[C@@H]([C@@H](OCCCO)c2cccc(Cl)c2)C1 | 764 | – | –
COCCCC[C@@](O)(c1cccc(Cl)c1)[C@@H]1CCCN(C(=O)N[C@H](CNCC(F)(F)F)CC2CCCCC2)C1 | 46 | 1400 | –
CCOCCCO[C@@H](c1ccccc1)[C@@H]1CCCN(C(=O)N[C@H](CNC)CC2CCCCC2)C1.O=C(O)/C=C/C(=O)O | – | – | Vd [10]: 22 L/kg; Tmax [3]: 3 h; Cmax [5]: 91 ng/mL; clearance [6]: 59 mL/min/kg; AUC(0-inf) [7]: 882 ng·h/mL; bioavailability [8]: 35.8%
CCOCCCO[C@@H](c1cccc(F)c1)[C@@H]1CCCN(C(=O)N[C@H](CNC)CC2CCCCC2)C1 | 11 | 84 | –
CNC[C@H](CC1CCCCC1)NC(=O)N1CCC[C@@H]([C@@](O)(CCCCOC)c2cccc(F)c2F)C1 | 0.14 | 20 | –
CCOCCCC[C@@](O)(c1ccccc1)[C@@H]1CCCN(C(=O)N[C@H](CNC)CC2CCCCC2)C1.O=C(O)/C=C/C(=O)O | – | – | Vd [10]: 55 L/kg; Tmax [3]: 3 h; half-life [4]: 522 min; Cmax [5]: 135 ng/mL; clearance [6]: 79 mL/min/kg; AUC(0-inf) [7]: 833 ng·h/mL; bioavailability [8]: 48.3%; AUC(0-t) [9]: 745 ng·h/mL
COCCCO[C@@H](c1ccccc1)[C@@H]1CCCN(C(=O)N[C@H](CN)CC2CCCCC2)C1 | 308 | – | –
CNC[C@H](CC1CCCCC1)NC(=O)N1CCC[C@@H]([C@@](O)(CCCCOC)c2cccc(F)c2)C1 | 3 | 47 | –
COCCCC[C@@](O)(c1ccccc1)[C@@H]1CCCN(C(=O)N[C@H](CN)CC2CCCCC2)C1.O=C(O)/C=C/C(=O)O | – | – | Vd [10]: 56 L/kg; Tmax [3]: 2.3 h; half-life [4]: 306 min; Cmax [5]: 28 ng/mL; clearance [6]: 46 mL/min/kg; AUC(0-inf) [7]: 192 ng·h/mL; bioavailability [8]: 7.5%; AUC(0-t) [9]: 221 ng·h/mL
CNC[C@H](CC1CCCCC1)NC(=O)N1CCC[C@@H]([C@@](O)(CCCCO)c2cccc(Cl)c2)C1 | 21 | 315 | –
CCNC[C@H](CC1CCCCC1)NC(=O)N1CCC[C@@H]([C@@](O)(CCCCOC)c2cccc(Cl)c2)C1 | 6 | 154 | –

Structure (SMILES) | IC50 (Renin [1]) [nM] | IC50 (Renin [2]) [nM] | further results
CCOCCCO[C@@H](c1ccccc1)[C@@H]1CCCN(C(=O)N[C@H](CN)CC2CCCCC2)C1 | 55 | – | –
CNC[C@H](CC1CCCCC1)NC(=O)N1CCC[C@@H]([C@@](O)(CCCCOC)c2cccc(Cl)c2F)C1.O=C(O)/C=C/C(=O)O | – | – | Vd [10]: 16 L/kg; Tmax [3]: 4.3 h; half-life [4]: 480 min; Cmax [5]: 28 ng/mL; clearance [6]: 30 mL/min/kg; AUC(0-inf) [7]: 254 ng·h/mL; bioavailability [8]: 5.5%
CNC[C@H](CC1CCCCC1)NC(=O)N1CCC[C@@H]([C@@H](OCCCOC)c2cccc(Cl)c2F)C1 | 39 | 369 | –
COCCCOc1cc(C[C@@H](C[C@H](N)[C@@H](O)C[C@H](C(=O)NCC(C)(C)C(N)=O)C(C)C)C(C)C)ccc1OC.COCCCOc1cc(C[C@@H](C[C@H](N)[C@@H](O)C[C@H](C(=O)NCC(C)(C)C(N)=O)C(C)C)C(C)C)ccc1OC.O=C(O)/C=C/C(=O)O [ALISKIREN FUMARATE] | – | – | Tmax [3]: 0.1 h; Cmax [5]: 4 ng/mL; clearance [6]: 55 mL/min/kg; AUC(0-inf) [7]: 31 ng·h/mL; bioavailability [8]: 1.2%
CNC[C@H](CC1CCCCC1)NC(=O)N1CCC[C@@H]([C@@](O)(CCCCOC)c2cc(C)ccc2F)C1 | 3.5 | 67 | –
CNC[C@H](CC1CCCCC1)NC(=O)N1CCC[C@@H]([C@@](O)(CCCCOC)c2cc(F)cc(Cl)c2)C1 | 0.9 | 28 | –
CNC[C@H](CC1CCCCC1)NC(=O)N1CCC[C@@H]([C@@](O)(CCCCOC)c2cccc(Br)c2)C1 | 0.13 | 12 | –
CNC[C@H](CC1CCCCC1)NC(=O)N1CCC[C@@H]([C@@](O)(CCCCOC)c2cccc(OC)c2)C1 | 13 | 88 | –
CCOCCCO[C@@H](c1cccc(Cl)c1)[C@@H]1CCCN(C(=O)N[C@H](CNC)CC2CCCCC2)C1 | 4 | – | –
CNC[C@H](CC1CCCCC1)NC(=O)N1CCC[C@@H]([C@@H](OCCCOC)c2cccc(Cl)c2Cl)C1 | 609 | – | –
CCOCCCO[C@@H](c1ccccc1)[C@@H]1CCCN(C(=O)N[C@H](CNC)CC2CCCCC2)C1 | 40 | 447 | –
CNC[C@H](CC1CCCCC1)NC(=O)N1CCC[C@@H]([C@@](O)(CCCCOC)c2cccc(Cl)c2F)C1 | 0.1 | 27 | –
CCc1cccc([C@](O)(CCCCOC)[C@@H]2CCCN(C(=O)N[C@H](CNC)CC3CCCCC3)C2)c1 | 9 | 285 | –
CCOCCCC[C@@](O)(c1ccccc1)[C@@H]1CCCN(C(=O)N[C@H](CNC)CC2CCCCC2)C1 | 16 | 162 | –
CNC[C@H](CC1CCCCC1)NC(=O)N1CCC[C@@H]([C@@](O)(CCCCOC)c2cccc(C)c2)C1 | 2.5 | 67 | –
CNC[C@H](CC1CCCCC1)NC(=O)N1CCC[C@@H]([C@@H](OCCCOC)c2cccc(F)c2)C1 | 58 | – | –
CNC[C@H](CC1CCCCC1)NC(=O)N1CCC[C@@H]([C@@](O)(CCCCOC)c2cccc(Cl)c2)C1 [listing 2 of 2 here] | – | 13 | –
CCOCCCC[C@@](O)(c1ccccc1)[C@@H]1CCCN(C(=O)N[C@H](CN)CC2CCCCC2)C1 | 38 | 490 | –
CNC[C@H](CC1CCCCC1)NC(=O)N1CCC[C@@H]([C@@](O)(CCCCOC)c2cccc(C#N)c2)C1 | 37 | 86 | –
CNC[C@H](CC1CCCCC1)NC(=O)N1CCC[C@@H]([C@@](O)(CCCCOC)c2ccccc2)C1 | 7 | 64 | –
